According to ChEMBL document CHEMBL4813982, “Novel pyrazolo[4,3-d]pyrimidine microtubule targeting agents (MTAs): Synthesis, structure-activity relationship, in vitro and in vivo evaluation as antitumor agents” (Bioorg Med Chem Lett, 2021):

Experiments:
[1] = biological target: T1, Tubulin (Homo sapiens) (UniProt P68371+Q9H4B7+P0DPH7+P68366+Q13509+Q71U36+P04350+Q3ZCM7+P07437+P68363+Q9BQE3+Q6PEY2+Q13885+Q9BVA1+Q9BUF5); test: Inhibition of [3H]colchicine binding to tubulin (unknown origin) at 5 uM relative to control; assay type: protein-complex assay
[2] = biological target: T1, Tubulin (Homo sapiens); test: Inhibition of [3H]colchicine binding to tubulin (unknown origin) at 0.5 uM relative to control; assay type: protein-complex assay
[3] = biological target: Tubulin; test: Inhibition of tubulin assembly (unknown origin); assay type: protein-complex assay, Homo sapiens
[4] = tested on: MCF7; test: Antiproliferative activity against human MCF7 cells; assay type: functional, cell-based
[5] = tested on: MCF7; test: Antiproliferative activity against human MCF7 cells expressing TUBB3; assay type: functional, cell-based
[6] = Resistance ratio of EC50 for antiproliferative activity against human MCF7 cells expressing TUBB3 to EC50 for antiproliferative activity against human MCF7 cells; assay type: functional
Procedure, shortened: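 Resistance ratio: EC50 in MCF-7 cells overexpressing βIII-tubulin divided by EC50 in parental wild-type MCF-7 cells.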

[7] = tested on: MCF7; test: Potency index, ratio of EC50 of paclitaxel to EC50 of compound for antiproliferative activity against human MCF7 cells; assay type: functional
[8] = tested on: MCF7; test: Potency index, ratio of EC50 of paclitaxel to EC50 of compound for antiproliferative activity against human MCF7 cells expressing TUBB3; assay type: functional
[9] = tested on: OVCAR-8; test: Antiproliferative activity against human OVCAR-8 cells; assay type: functional, cell-based
[10] = tested on: NCI/ADR-RES; test: Antiproliferative activity against human NCI/ADR-RES cells overexpressing Pgp; assay type: functional, cell-based
[11] = Resistance ratio of IC50 for antiproliferative activity against human NCI/ADR-RES cells expressing Pgp to IC50 for antiproliferative activity against human OVCAR-8 cells; assay type: functional
Procedure, shortened: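 Resistance ratio: IC50 in Pgp-overexpressing NCI/ADR-RES cells divided by IC50 in parental OVCAR-8 cells.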

inhibition [1] | inhibition [2] | IC50 [3] | EC50 [4] | EC50 [5] | IC50 [9] | SMILES | Ratio EC50 [6] | Ratio EC50 [7] | Ratio EC50 [8] | IC50 [10] | Ratio IC50 [11]
43% | – | – | – | – | – | COc1ccc2c(c1)CCCN2c1nc(C)nc2c(Cc3ccccc3)c[nH]c12 | – | – | – | – | –
99% | 88% | 420 nM | 7.7 nM | 9.7 nM | 2 nM | CCOc1ccc(N(C)c2nc(Cl)nc3cnn(C)c23)cc1 | 1.3 | 25 | 220 | 4 nM | 2
60% | – | 10000 nM | – | – | – | COc1ccc(N(C)c2nc(C)nc3cc[nH]c23)cc1 | – | – | – | – | –
93% | 64% | 820 nM | – | – | 31 nM | CSc1ccc(N(C)c2nc(Cl)nc3cnn(C)c23)cc1 | – | – | – | 17 nM | 0.54
